Publication PMC10424182 (Journal of Medicinal Chemistry, 2023)
Like-named read-outs stand apart in the source and are kept apart here.

How the values were obtained:
Format in all cases: binding
[1] = target: T1, PSP brain homogenates (4R-tau aggregates) (Homo sapiens, UniProt P10636); assay: Competition
In short: (§1)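 Post-mortem human brain homogenate in PBS pH 7.0, 100 μg tissue/mL final, with ~1 nM tritiated radioligand and unlabelled test compound at 0.1–1000 nM (0.25% DMSO final for non-Enamine compounds). Incubated 60 min at room temperature, then GF/B filtration, four PBS washes and scintillation counting. Full inhibition was taken as counts displaced by 1 μM unlabelled radioligand. Triplicates at each concentration.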

[2] = target: T2, AD brain homogenates (mixed 3R/4R-tau) (Homo sapiens, UniProt P10636); assay: Competition
T2 sequence (P10636 623-758 limits assumed): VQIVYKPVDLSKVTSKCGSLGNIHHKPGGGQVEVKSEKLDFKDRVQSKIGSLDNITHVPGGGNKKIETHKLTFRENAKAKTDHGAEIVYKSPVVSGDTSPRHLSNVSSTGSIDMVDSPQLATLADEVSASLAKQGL

[3] = target: T1, PSP brain homogenates (4R-tau aggregates); assay: Competition; remark: listed apart in the source
In short: as §1

[4] = target: T3, CBD brain homogenates (4R-tau aggregates) (Homo sapiens, UniProt P10636); assay: Competition
T3 sequence (P10636 1-441 isoform P10636-8): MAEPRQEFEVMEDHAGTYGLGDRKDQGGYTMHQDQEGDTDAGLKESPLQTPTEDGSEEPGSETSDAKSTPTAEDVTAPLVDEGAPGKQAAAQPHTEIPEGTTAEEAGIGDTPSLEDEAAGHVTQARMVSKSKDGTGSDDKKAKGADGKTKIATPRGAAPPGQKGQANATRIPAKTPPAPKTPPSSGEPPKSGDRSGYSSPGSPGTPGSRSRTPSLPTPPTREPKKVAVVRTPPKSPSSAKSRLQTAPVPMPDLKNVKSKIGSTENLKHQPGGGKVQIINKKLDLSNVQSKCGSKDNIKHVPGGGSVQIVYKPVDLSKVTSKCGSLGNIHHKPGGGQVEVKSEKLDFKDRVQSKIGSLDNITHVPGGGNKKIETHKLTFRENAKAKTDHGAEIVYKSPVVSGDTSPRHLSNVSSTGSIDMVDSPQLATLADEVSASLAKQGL
In short: as §1

[5] = target: T2, AD brain homogenates (mixed 3R/4R-tau); assay: Competition; remark: listed apart in the source
[6] = target: aggregated amyloid-beta (Aβ) in AD tissue (Homo sapiens, UniProt P05067); assay: Competition
aggregated amyloid-beta (Aβ) in AD tissue, sequence (P05067 672-713): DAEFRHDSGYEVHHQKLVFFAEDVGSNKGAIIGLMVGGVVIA
In short: as §1

[7] = target: T1, PSP brain homogenates (4R-tau aggregates); assay: Competition; remark: listed apart in the source
In short: as §1

[8] = target: T3, CBD brain homogenates (4R-tau aggregates); assay: Competition; remark: listed apart in the source
In short: as §1

[9] = target: T3, CBD brain homogenates (4R-tau aggregates); assay: Competition; remark: listed apart in the source
In short: as §1

[10] = target: T1, PSP brain homogenates (4R-tau aggregates); assay: Competition; remark: listed apart in the source
In short: as §1

[11] = target: T2, AD brain homogenates (mixed 3R/4R-tau); assay: Competition; remark: listed apart in the source
[12] = target: T2, AD brain homogenates (mixed 3R/4R-tau); assay: Competition; remark: listed apart in the source
[13] = target: T2, AD brain homogenates (mixed 3R/4R-tau); assay: Single concentration; details: 300 nM unlabeled compound
[14] = target: T1, PSP brain homogenates (4R-tau aggregates); assay: Single concentration; details: 300 nM unlabeled compound
In short: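 A PSP homogenate (100 μg tissue/mL) was run with ~1 nM [3H]-ligand as in the Ki assay, with a single 300 nM test compound, 60 min at room temperature, then filtered and counted. 0% was specific binding with no competitor; 100% was nonspecific binding at 1 μM unlabelled radioligand. The % value is […] divided by the 0%−100% count difference, ×100. Run in triplicate.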

T1 sequence (P10636 1-441 isoform P10636-8): as the sequence (P10636 1-441 isoform P10636-8) above

| Ki [1] | Ki [5] | Ki [7] | Ki [9] | Ki [11] | SMILES | also measured |
| --- | --- | --- | --- | --- | --- | --- |
| 0.52 µM | 0.745 µM |  |  |  | OCC1CCN(c2ccc(-c3cc4cc(O)ccc4[nH]3)c(F)n2)CC1 [CBD-2115, 2-(2-fluoro-6-(4-(hydroxymethyl)piperidin-1-yl)pyridin-3-yl)-1H-indol-5-ol] | Ki [2]: 7.14 µM; Ki [3]: > 10 µM; Ki [4]: 2.93 µM |
|  |  | 0.25 µM | 0.21 µM | 0.27 µM | OC1CCN(c2ncc(-c3cc4ccc(F)cc4[nH]3)cn2)CC1 [Compound 1, 1-(5-(6-fluoro-1H-indol-2-yl)pyrimidin-2-yl)piperidin-4-ol] | Ki [6]: 0.142 ± 0.005 µM; Ki [8]: 0.071 µM; Ki [10]: 0.095 µM; Ki [12]: 0.08 µM |
| 0.022 µM | 0.012 µM |  |  |  | Oc1cccc2sc(-c3cnc(N4CCC(O)CC4)nc3)cc12 [Compound 6] | inhibition of [^3H]1, AD tissue [13]: > 65%; inhibition of [^3H]1, PSP tissue [14]: > 65% |
| 0.022 µM | 0.021 µM |  |  |  | O=C1CCN(c2ncc(-c3cc4ccccc4[nH]3)cn2)CCN1 [Compound 19] |  |
| 0.018 µM | 0.018 µM |  |  |  | O[C@@H]1CCN(c2ccc(-c3cc4ccc(F)cc4[nH]3)cn2)C1 [Compound 20] |  |
|  |  | 0.27 µM | 0.23 µM | 0.27 µM | Fc1ccc2cc(-c3cnc(N4CCOCC4)nc3)[nH]c2c1 [Compound 21, 4-(5-(6-fluoro-1H-indol-2-yl)pyrimidin-2-yl)morpholine] | Ki [6]: 0.062 ± 0.003 µM; Ki [8]: 0.11 µM; Ki [10]: 0.093 µM; Ki [12]: 0.1 µM |
| 0.315 µM | 0.096 µM |  |  |  | Nc1c(F)ccc2cnc(-n3ccc4ccncc43)cc12 [MK-6240] |  |
| 0.089 µM | 0.058 µM |  |  |  | Fc1cc(-c2ccc3c(n2)[nH]c2ccncc23)ccn1 [PI-2620] |  |
| 0.018 µM | 0.015 µM | > 10 µM | 1.54 µM | 7.93 µM | CNc1ccc(/C=C/C=C/c2nc3ccc(OCC(O)CF)cc3s2)cn1 (centres unmarked) [PM-PBB3, reference compound] |  |
| > 1 µM | > 1 µM |  |  |  | Fc1ccc(-c2ccc3c(c2)[nH]c2ccncc23)cn1 [Tauvid] |  |
